# Assay results from paper PMC2978887 (Calcified Tissue International, 2010).
# Like-named read-outs stand apart in the source and are kept apart here.
# Key:
# [1] = cited from earlier work
# [2] = cited from earlier work; remark: listed apart in the source
# [3] = Population pharmacokinetics of teriparatide after subcutaneous injection; type: in vivo, postmenopausal women with osteoporosis
# How it was run: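 Serum drug levels measured in a 360-patient subset at months 1, 3, 6, 12 and 18, one sample per visit within a 0–30 min, 30 min–1 h, 1–2 h, 2–3 h or 3–4 h postdose window. Serum stored at -70°C; two-site immunoradiometric assay using bead-bound capture and 125I-labelled detection antibodies to PTH 1–34. Standard curve 9.8–20,000 pg/ml; quantifiable range 50–2,000 pg/ml; accuracy and precision ±20%.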
# serum calcium [4] = experiment: Serum calcium pharmacodynamic response to teriparatide; type: in vivo, postmenopausal women with osteoporosis; conditions: for predose serum calcium, mean ± SE: samples 16–24 h postdose
# How it was run: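 Unadjusted total serum calcium measured in all patients at baseline and 4–6 h postdose at months 1, 3, 6, 12, 18 and 24, at three laboratories using identical, cross-calibrated methods. Samples falling 16–24 h postdose served as predose values.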
# [5] = Adverse events commonly associated with hypercalcemia, Fracture Prevention Trial; type: in vivo, postmenopausal women with osteoporosis; conditions: teriparatide 20 μg/day; overall cohort (n = 541)
# How it was run: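 Events typical of hypercalcemia were collected throughout the trial in women randomized to once-daily subcutaneous teriparatide or placebo. They were tabulated for the whole teriparatide cohort and for the subset whose 4–6 h postdose serum calcium exceeded 10.6 mg/dl.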
# [6] = cited from earlier work; remark: listed apart in the source
# serum calcium [7] = conditions: rats; subcutaneous injections every hour for six injections; cited from earlier work
# [8] = comparing 10th and 90th percentiles of body weight (51–80 kg), population PK
# [9] = female, human, serum, sc, 20 ug
# [10] = daily injections of teriparatide 20 µg
# [11] = indirect-response PK–PD model, teriparatide 20 μg sc, 360 patients
compound,measurement,setting,value
"rhPTH(1–84): full human recombinant PTH, available for treatment of osteoporosis in some countries at a daily dose of 100 μg",bioavailability,[1],55%
same,apparent terminal half-life,[1]; sc,90 to 150 min
same,time of first peak of serum concentration–time profile after dosing,"[1]; single-dose sc, dose range 0.02–5.0 μg/kg",5 to 10 min
parathyroid hormone [PTH],half-life (clearance of the endogenous hormone),[2],< 2 min
"CC[C@H](C)[C@H](NC(=O)[C@H](CCC(=O)O)NC(=O)[C@H](CO)NC(=O)[C@@H](NC(=O)[C@@H](N)CO)C(C)C)C(=O)N[C@@H](CCC(N)=O)C(=O)N[C@@H](CC(C)C)C(=O)N[C@@H](CCSC)C(=O)N[C@@H](Cc1cnc[nH]1)C(=O)N[C@@H](CC(N)=O)C(=O)N[C@@H](CC(C)C)C(=O)NCC(=O)N[C@@H](CCCCN)C(=O)N[C@@H](Cc1cnc[nH]1)C(=O)N[C@@H](CC(C)C)C(=O)N[C@@H](CC(N)=O)C(=O)N[C@@H](CO)C(=O)N[C@@H](CCSC)C(=O)N[C@@H](CCC(=O)O)C(=O)N[C@@H](CCCN=C(N)N)C(=O)N[C@H](C(=O)N[C@@H](CCC(=O)O)C(=O)N[C@@H](Cc1c[nH]c2ccccc12)C(=O)N[C@@H](CC(C)C)C(=O)N[C@@H](CCCN=C(N)N)C(=O)N[C@@H](CCCCN)C(=O)N[C@@H](CCCCN)C(=O)N[C@@H](CC(C)C)C(=O)N[C@@H](CCC(N)=O)C(=O)N[C@@H](CC(=O)O)C(=O)N[C@H](C(=O)N[C@@H](Cc1cnc[nH]1)C(=O)N[C@@H](CC(N)=O)C(=O)N[C@@H](Cc1ccccc1)C(=O)O)C(C)C)C(C)C [teriparatide, recombinant human parathyroid hormone (rhPTH[1–34])]",total duration of exposure to the peptide,[3]; 20 μg sc once daily,approximately 4 h
same,duration of exposure above basal endogenous PTH concentrations (28 pg/ml),"[3]; 20 μg sc, molar basis, concentration–time profile extrapolated to infinite time",about 4 h
same,prolongation in Tmax in heavier patients,[3]; [8],2.3 min
same,reduction in Cmax in heavier patients,[3]; [8],26%
same,CL/F,[3]; [9],~1030 mL/min
same,Tmax,[3]; [9],~30 min
same,level at 3 h,[3]; [9],< 0.05 ng/mL
same,"slower rate of absorption, thigh vs abdominal wall injection","[3]; population PK covariate estimate, 20 μg sc",21%
same,half-life based upon Ka (ln 2/Ka),"[3]; population PK model, 20 μg sc",1.1 h
same,"predose serum calcium, mean ± SE","serum calcium [4]; 1 month, teriparatide 20 μg",9.19 ± 0.03 mg/dL
same,"predose serum calcium, mean ± SE","serum calcium [4]; 3 months, teriparatide 20 μg",9.12 ± 0.08 mg/dL
same,"predose serum calcium, mean ± SE","serum calcium [4]; 6 months, teriparatide 20 μg",9.29 ± 0.03 mg/dL
same,"predose serum calcium, mean ± SE","serum calcium [4]; 12 months, teriparatide 20 μg",9.40 ± 0.03 mg/dL
same,"predose serum calcium, mean ± SE","serum calcium [4]; 18 months, teriparatide 20 μg",9.30 ± 0.08 mg/dL
same,"predose serum calcium, mean ± SE","serum calcium [4]; 24 months, teriparatide 20 μg",9.26 ± 0.05 mg/dL
same,time after dosing at which serum calcium begins to increase,serum calcium [4]; [10],approximately 2 h
same,time of maximum serum calcium concentration/effect after dosing,serum calcium [4]; [10],4.25 h
same,"Emax, maximum calcemic response","serum calcium [4]; indirect-response PK–PD model, 62% CV",19.5%
same,"EC50, teriparatide concentration required to produce 50% of the maximum calcium effect","serum calcium [4]; indirect-response PK–PD model, serum teriparatide",0.054 ng/mL
same,"Kin, zero-order production rate for change in serum calcium",serum calcium [4]; [11],1.1 mg/(dl · hour)
same,"Kout, first-order dissipation rate for calcium response",serum calcium [4]; [11],0.12 h⁻¹
same,patients with a predose serum calcium >11.0 mg/dl,serum calcium [4]; teriparatide 20 μg,no
same,patients with serum calcium above the upper limit of normal (10.6 mg/dl) 4–6 h after dosing,"serum calcium [4]; teriparatide 20 µg group, fifty patients, placebo 1.1%",9.4%
same,time after dosing at which serum calcium begins to decline,serum calcium [4]; teriparatide 20 µg sc daily,approximately 6 h
same,time after each dose by which serum calcium returned to predose levels,serum calcium [4]; teriparatide 20 µg sc daily,16 to 24 h
same,persistent hypercalcemia,"serum calcium [4]; teriparatide 20 μg sc daily, median 21 months' treatment",not observed
same,patients with a predose serum calcium value >10.6 mg/dl,"serum calcium [4]; teriparatide 20 μg, 1/223 patients",0.4%
same,Abdominal pain,[5],48 (8.9%) n (%)
same,Anorexia,[5],8 (1.5%) n (%)
same,Arrhythmias,[5],9 (1.7%) n (%)
same,Constipation,[5],32 (5.9%) n (%)
same,Depression,[5],21 (3.9%) n (%)
same,Headache,[5],44 (8.1%) n (%)
same,Hypertension,[5],41 (7.6%) n (%)
same,Nausea,[5],51 (9.4%) n (%)
same,Pancreatitis,[5],1 (0.2%) n (%)
same,Peptic ulcer/gastritis,[5],8 (1.5%) n (%)
same,Vomiting,[5],19 (3.5%) n (%)
same,bioavailability,[6],95%
same,half-life following injection,[6],60 min
same,time to peak concentration following injection,[6],30 min
same,true elimination half-life following intravenous administration,[6]; intravenous,5 min
same,sustained elevated serum calcium concentrations,serum calcium [7],sustained elevated serum calcium concentrations occurred
